# Test results reported in ChEMBL document CHEMBL4706532, “New Seco-DSP derivatives as potent chemosensitizers” (Eur J Med Chem, 2020).
# Tested on: HUVEC
# Assay: Cytotoxicity against human HUVEC cells assessed as reduction in cell viability at 10 uM incubated for 48 hrs by MTT assay
# Type: cell-based
# Details: not given
# Method in brief: (§1)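 Cells plated at 3~5 × 10^3 per well and allowed 24 h before exposure to compound or DMSO (negative control) for 48 h. MTT was added for 4 h, formazan dissolved in DMSO and absorbance read at 490 nm. Inhibition was calculated relative to DMSO and blank.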
row,Compound,Activity
1,CCOc1ccc2c(=O)cc(CC)oc2c1COC(=O)c1cc(OC)c(OC)c(OC)c1,Non-Toxic
2,CCc1cc(=O)c2ccc(OC)c(COC(=O)Cc3ccc(Cl)cc3)c2o1,Non-Toxic
3,CCc1cc(=O)c2ccc(OC)c(COC(=O)c3ccc(OC)c(OC)c3)c2o1,Non-Toxic
4,CCc1cc(=O)c2ccc(OC(C)C)c(COC(=O)/C=C/c3ccc(OC)cc3)c2o1,Non-Toxic
5,CCc1cc(=O)c2ccc(OC(C)C)c(COC(=O)c3ccc(C#N)cc3)c2o1,Non-Toxic
6,CCc1cc(=O)c2ccc(OC)c(COC(=O)c3c(F)cccc3F)c2o1,Non-Toxic
7,CCc1cc(=O)c2ccc(OC)c(COC(=O)c3cc([N+](=O)[O-])ccc3Cl)c2o1,Non-Toxic
8,CCOc1ccc2c(=O)cc(CC)oc2c1COC(=O)c1ccc(C#N)cc1,Non-Toxic
9,CCc1cc(=O)c2ccc(OC)c(COC(=O)c3ccc(C(C)(C)C)cc3)c2o1,Non-Toxic
10,CCc1cc(=O)c2ccc(OC)c(COC(=O)c3ccc(Cl)cc3Cl)c2o1,Non-Toxic
11,CCc1cc(=O)c2ccc(OC)c(COC(=O)c3ccc(N)c(C)c3)c2o1,Non-Toxic
12,CCc1cc(=O)c2ccc(OC)c(COC(=O)c3cc(OC)c(OC)c(OC)c3)c2o1,Non-Toxic
13,CCc1cc(=O)c2ccc(OC)c(COC(=O)c3ccccc3Br)c2o1,Non-Toxic
14,CCc1cc(=O)c2ccc(OC)c(COC(=O)Cc3ccccc3C)c2o1,Non-Toxic
15,CCc1cc(=O)c2ccc(OC)c(COC(=O)c3ccc(Cl)c([N+](=O)[O-])c3)c2o1,Non-Toxic

# Tested on: not listed separately
# Assay: Cytotoxicity against human HOSEC cells assessed as reduction in cell viability at 10 uM incubated for 48 hrs by MTT assay
# Type: cell-based
# Details: hose
# Method in brief: as §1, with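 “h. A2780/T and KB-VIN were grown in DMEM/F12 with 10% FBS, and HUVEC, HOSEC and T29 in RPMI-1640 with 10% FBS, all at 37 °C under 5% CO₂.” for “h.”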
row,Compound,Activity
1,CCOc1ccc2c(=O)cc(CC)oc2c1COC(=O)c1cc(OC)c(OC)c(OC)c1,Non-Toxic
2,CCc1cc(=O)c2ccc(OC)c(COC(=O)Cc3ccc(Cl)cc3)c2o1,Non-Toxic
3,CCc1cc(=O)c2ccc(OC)c(COC(=O)c3ccc(OC)c(OC)c3)c2o1,Non-Toxic
4,CCc1cc(=O)c2ccc(OC(C)C)c(COC(=O)/C=C/c3ccc(OC)cc3)c2o1,Non-Toxic
5,CCc1cc(=O)c2ccc(OC(C)C)c(COC(=O)c3ccc(C#N)cc3)c2o1,Non-Toxic
6,CCc1cc(=O)c2ccc(OC)c(COC(=O)c3c(F)cccc3F)c2o1,Non-Toxic
7,CCc1cc(=O)c2ccc(OC)c(COC(=O)c3cc([N+](=O)[O-])ccc3Cl)c2o1,Non-Toxic
8,CCOc1ccc2c(=O)cc(CC)oc2c1COC(=O)c1ccc(C#N)cc1,Non-Toxic
9,CCc1cc(=O)c2ccc(OC)c(COC(=O)c3ccc(C(C)(C)C)cc3)c2o1,Non-Toxic
10,CCc1cc(=O)c2ccc(OC)c(COC(=O)c3ccc(Cl)cc3Cl)c2o1,Non-Toxic
11,CCc1cc(=O)c2ccc(OC)c(COC(=O)c3ccc(N)c(C)c3)c2o1,Non-Toxic
12,CCc1cc(=O)c2ccc(OC)c(COC(=O)c3cc(OC)c(OC)c(OC)c3)c2o1,Non-Toxic
13,CCc1cc(=O)c2ccc(OC)c(COC(=O)c3ccccc3Br)c2o1,Non-Toxic
14,CCc1cc(=O)c2ccc(OC)c(COC(=O)Cc3ccccc3C)c2o1,Non-Toxic
15,CCc1cc(=O)c2ccc(OC)c(COC(=O)c3ccc(Cl)c([N+](=O)[O-])c3)c2o1,Toxic

# Tested on: not listed separately
# Assay: Cytotoxicity against human T29 cells assessed as reduction in cell viability at 10 uM incubated for 48 hrs by MTT assay
# Type: cell-based
# Details: t29, 48 h
# Method in brief: as §1, with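 “h. A2780/T and KB-VIN were grown in DMEM/F12 with 10% FBS, and HUVEC, HOSEC and T29 in RPMI-1640 with 10% FBS, all at 37 °C under 5% CO₂.” for “h.”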
row,Compound,Activity
1,CCOc1ccc2c(=O)cc(CC)oc2c1COC(=O)c1cc(OC)c(OC)c(OC)c1,Non-Toxic
2,CCc1cc(=O)c2ccc(OC)c(COC(=O)Cc3ccc(Cl)cc3)c2o1,Non-Toxic
3,CCc1cc(=O)c2ccc(OC)c(COC(=O)c3ccc(OC)c(OC)c3)c2o1,Non-Toxic
4,CCc1cc(=O)c2ccc(OC(C)C)c(COC(=O)/C=C/c3ccc(OC)cc3)c2o1,Non-Toxic
5,CCc1cc(=O)c2ccc(OC(C)C)c(COC(=O)c3ccc(C#N)cc3)c2o1,Non-Toxic
6,CCc1cc(=O)c2ccc(OC)c(COC(=O)c3c(F)cccc3F)c2o1,Non-Toxic
7,CCc1cc(=O)c2ccc(OC)c(COC(=O)c3cc([N+](=O)[O-])ccc3Cl)c2o1,Non-Toxic
8,CCOc1ccc2c(=O)cc(CC)oc2c1COC(=O)c1ccc(C#N)cc1,Non-Toxic
9,CCc1cc(=O)c2ccc(OC)c(COC(=O)c3ccc(C(C)(C)C)cc3)c2o1,Non-Toxic
10,CCc1cc(=O)c2ccc(OC)c(COC(=O)c3ccc(Cl)cc3Cl)c2o1,Non-Toxic
11,CCc1cc(=O)c2ccc(OC)c(COC(=O)c3ccc(N)c(C)c3)c2o1,Non-Toxic
12,CCc1cc(=O)c2ccc(OC)c(COC(=O)c3cc(OC)c(OC)c(OC)c3)c2o1,Non-Toxic
13,CCc1cc(=O)c2ccc(OC)c(COC(=O)c3ccccc3Br)c2o1,Non-Toxic
14,CCc1cc(=O)c2ccc(OC)c(COC(=O)Cc3ccccc3C)c2o1,Non-Toxic
15,CCc1cc(=O)c2ccc(OC)c(COC(=O)c3ccc(Cl)c([N+](=O)[O-])c3)c2o1,Toxic

# Tested on: A2780/Taxol
# Assay: Cytotoxicity against human A2780T cells assessed as reduction in cell viability at 10 uM incubated for 48 hrs by MTT assay
# Type: cell-based
# Details: not given
# Method in brief: as §1, with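 “h. A2780/T and KB-VIN were grown in DMEM/F12 with 10% FBS, and HUVEC, HOSEC and T29 in RPMI-1640 with 10% FBS, all at 37 °C under 5% CO₂.” for “h.”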
row,Compound,Activity
1,CCOc1ccc2c(=O)cc(CC)oc2c1COC(=O)c1cc(OC)c(OC)c(OC)c1,Non-Toxic
2,CCc1cc(=O)c2ccc(OC)c(COC(=O)Cc3ccc(Cl)cc3)c2o1,Non-Toxic
3,CCc1cc(=O)c2ccc(OC)c(COC(=O)c3ccc(OC)c(OC)c3)c2o1,Toxic
4,CCc1cc(=O)c2ccc(OC(C)C)c(COC(=O)/C=C/c3ccc(OC)cc3)c2o1,Non-Toxic
5,CCc1cc(=O)c2ccc(OC(C)C)c(COC(=O)c3ccc(C#N)cc3)c2o1,Toxic
6,CCc1cc(=O)c2ccc(OC)c(COC(=O)c3c(F)cccc3F)c2o1,Non-Toxic
7,CCc1cc(=O)c2ccc(OC)c(COC(=O)c3cc([N+](=O)[O-])ccc3Cl)c2o1,Non-Toxic
8,CCOc1ccc2c(=O)cc(CC)oc2c1COC(=O)c1ccc(C#N)cc1,Toxic
9,CCc1cc(=O)c2ccc(OC)c(COC(=O)c3ccc(C(C)(C)C)cc3)c2o1,Toxic
10,CCc1cc(=O)c2ccc(OC)c(COC(=O)c3ccc(Cl)cc3Cl)c2o1,Non-Toxic
11,CCc1cc(=O)c2ccc(OC)c(COC(=O)c3ccc(N)c(C)c3)c2o1,Non-Toxic
12,CCc1cc(=O)c2ccc(OC)c(COC(=O)c3cc(OC)c(OC)c(OC)c3)c2o1,Non-Toxic
13,CCc1cc(=O)c2ccc(OC)c(COC(=O)c3ccccc3Br)c2o1,Toxic
14,CCc1cc(=O)c2ccc(OC)c(COC(=O)Cc3ccccc3C)c2o1,Non-Toxic
15,CCc1cc(=O)c2ccc(OC)c(COC(=O)c3ccc(Cl)c([N+](=O)[O-])c3)c2o1,Non-Toxic

# Tested on: not listed separately
# Assay: Reversal of multidrug resistance activity in P-gp overexpressing human A2780T cells assessed as potentiation of PTX-induced cytotoxicity by measuring reversal ratio at 10 uM incubated for 48 hrs in presence of paclitaxel by MTT assay
# Type: functional, A2780/Taxol
# Details: not given
# Method in brief: (§2)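 Resistant cells were plated at 3~5 × 10^3 per well, given 24 h, then co-treated with test compound plus a range of anticancer drug concentrations (PTX for A2780/T, VCR for KB-VIN, cisplatin for A2780/CDDP) or DMSO for 48 h. Read-out was by MTT, 4 h at 37 °C, with absorbance at 490 nm. Reversal ratio = IC50 (drug alone) / IC50 (drug with compound).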
row,Compound,Ratio
1,CCOc1ccc2c(=O)cc(CC)oc2c1COC(=O)c1cc(OC)c(OC)c(OC)c1,457
2,CCc1cc(=O)c2ccc(OC)c(COC(=O)Cc3ccc(Cl)cc3)c2o1,89
3,CCc1cc(=O)c2ccc(OC)c(COC(=O)c3ccc(OC)c(OC)c3)c2o1,260
4,CCc1cc(=O)c2ccc(OC(C)C)c(COC(=O)/C=C/c3ccc(OC)cc3)c2o1,490
5,CCc1cc(=O)c2ccc(OC(C)C)c(COC(=O)c3ccc(C#N)cc3)c2o1,10
6,CCc1cc(=O)c2ccc(OC)c(COC(=O)c3c(F)cccc3F)c2o1,43
7,CCc1cc(=O)c2ccc(OC)c(COC(=O)c3cc([N+](=O)[O-])ccc3Cl)c2o1,57
8,CCOc1ccc2c(=O)cc(CC)oc2c1COC(=O)c1ccc(C#N)cc1,20
9,CCc1cc(=O)c2ccc(OC)c(COC(=O)c3ccc(C(C)(C)C)cc3)c2o1,158
10,CCc1cc(=O)c2ccc(OC)c(COC(=O)c3ccc(Cl)cc3Cl)c2o1,126
11,CCc1cc(=O)c2ccc(OC)c(COC(=O)c3ccc(N)c(C)c3)c2o1,177
12,CCc1cc(=O)c2ccc(OC)c(COC(=O)c3cc(OC)c(OC)c(OC)c3)c2o1,537
13,CCc1cc(=O)c2ccc(OC)c(COC(=O)c3ccccc3Br)c2o1,23
14,CCc1cc(=O)c2ccc(OC)c(COC(=O)Cc3ccccc3C)c2o1,99
15,CCc1cc(=O)c2ccc(OC)c(COC(=O)c3ccc(Cl)c([N+](=O)[O-])c3)c2o1,14

# Tested on: not listed separately
# Assay: Reversal of multidrug resistance activity in P-gp overexpressing human KB-VIN cells assessed as potentiation of VCR-induced cytotoxicity by measuring reversal ratio at 10 uM incubated for 48 hrs in presence of VCR by MTT assay
# Type: functional
# Details: not given
# Method in brief: as §2
row,Compound,Ratio
1,CCOc1ccc2c(=O)cc(CC)oc2c1COC(=O)c1cc(OC)c(OC)c(OC)c1,248
2,CCc1cc(=O)c2ccc(OC)c(COC(=O)c3ccc(OC)c(OC)c3)c2o1,105
3,CCc1cc(=O)c2ccc(OC(C)C)c(COC(=O)/C=C/c3ccc(OC)cc3)c2o1,342
4,CCc1cc(=O)c2ccc(OC)c(COC(=O)c3cc(OC)c(OC)c(OC)c3)c2o1,424

# Tested on: not listed separately
# Assay: Reversal of multidrug resistance activity in human A2780/CDDP cells assessed as potentiation of CDDP-induced cytotoxicity by measuring reversal ratio at 10 uM incubated for 48 hrs in presence of CDDP by MTT assay
# Type: functional
# Details: not given
# Method in brief: as §2
row,Compound,Ratio
1,CCOc1ccc2c(=O)cc(CC)oc2c1COC(=O)c1cc(OC)c(OC)c(OC)c1,1.05
2,CCc1cc(=O)c2ccc(OC(C)C)c(COC(=O)/C=C/c3ccc(OC)cc3)c2o1,0.97
3,CCc1cc(=O)c2ccc(OC)c(COC(=O)c3cc(OC)c(OC)c(OC)c3)c2o1,0.81

# Tested on: not listed separately
# Assay: Cytotoxicity against human KB-VIN cells assessed as reduction in cell viability at 10 uM incubated for 48 hrs by MTT assay
# Type: cell-based
# Details: not given
# Method in brief: as §1, with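 “h. A2780/T and KB-VIN were grown in DMEM/F12 with 10% FBS, and HUVEC, HOSEC and T29 in RPMI-1640 with 10% FBS, all at 37 °C under 5% CO₂.” for “h.”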
row,Compound,Activity
1,CCOc1ccc2c(=O)cc(CC)oc2c1COC(=O)c1cc(OC)c(OC)c(OC)c1,Non-Toxic
2,CCc1cc(=O)c2ccc(OC)c(COC(=O)c3ccc(OC)c(OC)c3)c2o1,Non-Toxic
3,CCc1cc(=O)c2ccc(OC(C)C)c(COC(=O)/C=C/c3ccc(OC)cc3)c2o1,Non-Toxic
4,CCc1cc(=O)c2ccc(OC)c(COC(=O)c3cc(OC)c(OC)c(OC)c3)c2o1,Non-Toxic
